Experimental data: article PMC7386824 (Journal of medicinal chemistry, 2020)
“Also recorded” adds a separate entry of the source.

Experiments:
[1] = system: HCMV Towne (pp28-luciferase); assay: pp28-luciferase recombinant HCMV Towne, luciferase activity at 72 hpi in HFFs; format: cell-based, human cytomegalovirus
HSV1 = assay: plaque reduction assay, HSV1 clinical isolate in Vero cells; format: cell-based, herpes simplex 1
HSV2 = assay: plaque reduction assay, HSV2 clinical isolate in Vero cells; format: cell-based, herpes simplex 2
EBV = assay: inhibition of lytic EBV replication in AKATA cells, real-time PCR; format: cell-based, Epstein Barr virus
MCMV Smith strain = assay: plaque reduction assay, MCMV in MEFs; format: cell-based, mouse CMV
HCMV Towne [2] = assay: HCMV entry, indirect immunofluorescence assay for pp65; format: cell-based, human cytomegalovirus; details: 24 h pretreatment; MLS8969 3 μM, heparin 30 μM, GCV 5 μM; IFA 2 hpi
HCMV Towne [3] = assay: Western blot of viral protein expression in HCMV-infected HFFs; format: cell-based, human cytomegalovirus
HCMV Towne [4] = assay: viral DNA replication and DNA load in supernatants, US17 real-time PCR; format: cell-based, human cytomegalovirus; details: HCMV Towne MOI 0.1; NFU1827 5 μM, MLS8554 2 μM, MLS8091 1.5 μM, NCGC2955 3 μM; GCV 5 μM
HCMV Towne [5] = assay: add-on and removal assays, luciferase activity at 72 hpi; format: cell-based, human cytomegalovirus; details: for HCMV suppression when compound removed at 6 h (removal assay) / activity when added at or after 24 hpi (add-on assay): HCMV Towne MOI 1, luciferase 72 hpi; for time of anti-HCMV activity: add-on and removal assays; for timing of activity in the add-on assay / timing of activity in the removal assay: compared with GCV
MEFs = assay: toxicity to MEFs; format: cell-based, mouse
Summary of the method: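 Uninfected mouse embryonic fibroblasts were exposed to test compound for 72 h or 8–10 days, the same time points as the antiviral assays. MTT (5 mg/mL stock in PBS) was then added, the plates were shaken at 150 rpm for 5 min and incubated at 37 °C for 2–3 h. Formazan formed by living cells was read as absorbance at 560 nm.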

HCMV Towne [6] = assay: drug combination with letermovir, plaque reduction assay, Bliss model; format: cell-based, human cytomegalovirus; details: Human betaherpesvirus 5, read-out: EC50 (Compound 1, letermovir alone)

Row | Compound | activity against HSV1 (in words) (HSV1) | activity against HSV2 (in words) (HSV2) | activity against MCMV (in words) (MCMV Smith strain) | inhibition of HCMV entry (pp65 nuclear staining) (HCMV Towne [2]) | viral protein expression (Western blot) (HCMV Towne [3]; MOI 1, 72 hpi) | viral DNA replication in cells (HCMV Towne [4]) | viral DNA yield in supernatants (HCMV Towne [4]) | further results
1 | COc1ccc(Cl)cc1C(=O)Nc1ccc(NC(=O)c2ccco2)cc1 [MLS8969] | did not inhibit | did not inhibit | did not inhibit | inhibited HCMV entry only at MOI of 0.1 | no inhibition of viral protein expression |  |  | reduction of luciferase activity ([1]; compound added after infection, MOI of 1 PFU/cell, 72 hpi): minimal reduction in luciferase activity; inhibition of luciferase activity ([1]; compound added before infection, range of MOIs): MOI-dependent inhibition of luciferase activity; activity against EBV (in words) (EBV): did not inhibit; viral protein expression (Western blot) (HCMV Towne [3]; pretreatment followed by infection at low MOI (0.01), 72 hpi): decreased IE1/2, pp65, UL84 and UL44 protein levels
2 | CCc1ccc(NC(=O)[C@H](Cc2c[nH]c3ccccc23)NC(=O)[C@@H]2Cc3ccccc3CN2)cc1 [MLS8554] | active | active |  |  | reduced IE2, UL44, UL84 and pp65 protein levels | significantly reduced | significantly reduced | HCMV suppression when compound removed at 6 h (removal assay) (HCMV Towne [5]): near complete; activity when added at or after 24 hpi (add-on assay) (HCMV Towne [5]): activity was significantly reduced; time of anti-HCMV activity (HCMV Towne [5]): 0–24 hpi
3 | CC(C)NC(=O)C1CCN(C(=O)c2cc3sccc3n2Cc2ccc(Cl)cc2)CC1 [NCGC2955, 1-(4-(4-chIorobenzyl)-4H-thieno[3,2-b]pyrrole-5-carbonyl)-N-isopropyIpiperidine-4-carboxamide] |  |  |  |  | strong reduction in viral protein expression including IE1 and IE2 | modest | modest | dose response in pp28-luciferase assay [1]: did not show a full dose response; concentration at which toxicity to MEFs was observed (MEFs): ≥ 10 µM; timing of activity in the add-on assay (HCMV Towne [5]): overlapped with that of GCV; timing of activity in the removal assay (HCMV Towne [5]): longer activity than GCV
4 | CCN1CCN(CCCNC(=O)c2ccc3c(c2)sc2nc(-c4ccc(OC)cc4)cn23)CC1 [NFU1827, N-[3-(4-ethylpiperazin-1-yl)propyl]-4-(4-methoxyphenyl)-7-thia-2,5-diazatricyclo [6.4.0.02,6] dodeca-1(8),3,5,9,11-pentaene-10-carboxamide] | no activity | no activity | no activity |  | reduced the level of both IE1 and IE2 | significantly reduced | significantly reduced | HCMV suppression when compound removed at 6 h (removal assay) (HCMV Towne [5]): significant HCMV suppression; activity when added at or after 24 hpi (add-on assay) (HCMV Towne [5]): lost its ability to inhibit HCMV; time of anti-HCMV activity (HCMV Towne [5]): 0–24 hpi
5 | Heparin |  |  |  | inhibited HCMV entry |  |  |  | 
6 | COc1cccc(N2CCN(C3=Nc4c(F)cccc4[C@H](CC(=O)O)N3c3cc(C(F)(F)F)ccc3OC)CC2)c1 [Letermovir] |  |  |  |  |  |  |  | EC50 (HCMV Towne [6]): 1.1 ± 0.1 nM
7 | Nc1nc2c(ncn2COC(CO)CO)c(=O)[nH]1 [GCV, Ganciclovir] |  |  |  | did not affect pp65 nuclear staining |  |  |  | 
8 | Nc1c(S(=O)(=O)c2cccs2)c2nc3ccccc3nc2n1Cc1ccccc1 [MLS8091] | did not inhibit | did not inhibit | did not inhibit |  | Inhibition of all viral proteins | higher than that achieved with GCV | not significantly different from GCV | activity against EBV (in words) (EBV): did not inhibit; also recorded: not active; timing of activity in the add-on assay (HCMV Towne [5]): overlapped with that of GCV; timing of activity in the removal assay (HCMV Towne [5]): showed earlier effects
